Results from ChEMBL document CHEMBL4130563, “Structure-Based Design and Synthesis of New Estrane-Pyridine Derivatives as Cytochrome P450 (CYP) 1B1 Inhibitors” (ACS Med Chem Lett, 2017).

Assays:
CYP1B1 [1] = biological target: T1, CYP1B1 (Homo sapiens, UniProt Q16678); experiment: Inhibition of recombinant human CYP1B1 expressed in supersomes coexpressing P450 reductase at 0.3 uM using 7-ethyl-O-resorufin as substrate after 45 mins in presence of NADPH by fluorescence assay relative to control; conditions: probe 7-ethyl-O-resorufin
T1 sequence (Q16678 whole entry): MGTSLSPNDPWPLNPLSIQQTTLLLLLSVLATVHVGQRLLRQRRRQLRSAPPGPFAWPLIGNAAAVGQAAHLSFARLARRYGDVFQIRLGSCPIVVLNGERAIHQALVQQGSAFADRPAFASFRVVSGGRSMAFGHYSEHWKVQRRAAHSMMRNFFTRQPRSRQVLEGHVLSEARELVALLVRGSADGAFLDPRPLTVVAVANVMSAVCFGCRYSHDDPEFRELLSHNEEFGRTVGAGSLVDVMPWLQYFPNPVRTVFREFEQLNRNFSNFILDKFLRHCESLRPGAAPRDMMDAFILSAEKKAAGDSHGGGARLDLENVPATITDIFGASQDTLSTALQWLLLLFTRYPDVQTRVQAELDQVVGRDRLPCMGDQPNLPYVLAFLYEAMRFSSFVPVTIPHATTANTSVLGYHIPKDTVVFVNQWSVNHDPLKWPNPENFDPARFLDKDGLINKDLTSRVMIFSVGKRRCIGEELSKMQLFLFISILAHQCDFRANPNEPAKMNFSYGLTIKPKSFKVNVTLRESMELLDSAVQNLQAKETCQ

Cytochrome P450 1B1 = biological target: T2, Cytochrome P450 1B1 (Homo sapiens, UniProt Q16678); experiment: Inhibition of recombinant human CYP1B1 expressed in supersomes coexpressing P450 reductase using 7-ethyl-O-resorufin as substrate after 45 mins in presence of NADPH by fluorescence assay
T2 sequence (Q16678 whole entry): T1 sequence (Q16678 whole entry)

CYP1B1 [2] = biological target: T1, CYP1B1; experiment: Potency index, ratio of alpha-naphthoflavone IC50 to compound IC50 for inhibition of recombinant human CYP1B1 expressed in supersomes coexpressing P450 reductase; conditions: read-out: Ratio IC50
Procedure, shortened: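 EROD assay on recombinant human CYP1B1 with NADPH as cofactor. Resorufin ethyl ether is the substrate, and conversion to resorufin is read by fluorescence.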

[3] = Drug uptake in rat plasma at 2 mg/kg, sc administered as single dose measured at 2 hrs post dose by LC-MS analysis; format: ADME, organism-based
Procedure, shortened: (§1)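 Rats given one subcutaneous injection of the 17β-alcohol parent at 2.0 mg/kg (0.66 mg in PG:DMSO 92:8). Plasma levels of the parent and of its 17-keto metabolite were followed over time. AUC (ng.h/mL) was calculated for each species and for the two combined.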

[4] = Drug metabolism in rat plasma assessed as 2-(3-pyridinyl)-3-hydroxy-estra-1,3,5(10)-trien-17-one formation at 2 mg/kg, sc administered as single dose measured at 2 hrs post dose by LC-MS analysis; format: ADME, organism-based; conditions: in vivo; procedure, shortened: as §1
[5] = AUC (0 to 24 hrs) in rat plasma at 2 mg/kg, sc administered as single dose measured at 2 hrs post dose by LC-MS analysis; format: ADME, organism-based; set-up: time < 24 hr, dose 2 mg/kg, route subcutaneous; procedure, shortened: as §1
Rattus norvegicus = experiment: AUC (0 to 24 hrs) in rat plasma assessed as 2-(3-pyridinyl)-3-hydroxy-estra-1,3,5(10)-trien-17-one level at 2 mg/kg, sc administered as single dose measured at 2 hrs post dose by LC-MS analysis; format: ADME, organism-based; set-up: dose 2 mg/kg, time < 24 hr, route subcutaneous; conditions: in vivo; procedure, shortened: as §1

| inhibition at 0.75 h, 0.3 µM (CYP1B1 [1]) [%] | Compound | also measured |
| --- | --- | --- |
| 94 | O=c1cc(-c2ccccc2)oc2c1ccc1ccccc12 [ALPHA-NAPHTHOFLAVONE] | – |
| 14 | C[C@]12CC[C@@H]3c4ccc(O)c(-c5cccnc5)c4CC[C@H]3[C@@H]1CCC2=O | – |
| 16.9 | C[C@]12CC[C@@H]3c4ccc(O)c(-c5ccncc5)c4CC[C@H]3[C@@H]1CCC2=O | – |
| 20.9 | C[C@]12CC[C@@H]3c4ccc(O)c(-c5ccncc5)c4CC[C@H]3[C@@H]1CC[C@@H]2O | – |
| 85.4 | C[C@]12CC[C@@H]3c4cc(-c5cccnc5)c(O)cc4CC[C@H]3[C@@H]1CC[C@@H]2O | IC50 (Cytochrome P450 1B1): 11 nM; selectivity ratio (CYP1B1 [2]): 7.5; concentration at 2 h [3]: 4 ng/mL; Drug metabolism [4]: 7 ng/mL; AUC(0-t) at 24 h [5]: 12.8 ng·h/mL; AUC (Rattus norvegicus): 33.2 ng·h/mL |
| 21.3 | C[C@]12CC[C@@H]3c4cc(-c5ccncc5)c(O)cc4CC[C@H]3[C@@H]1CCC2=O | IC50 (Cytochrome P450 1B1): 120 nM |
| 28.9 | C[C@]12CC[C@@H]3c4ccc(O)c(-c5cccnc5)c4CC[C@H]3[C@@H]1CC[C@@H]2O | – |
| 28.2 | C[C@]12CC[C@@H]3c4ccc(-c5cccnc5)cc4CC[C@H]3[C@@H]1CCC2=O | – |
| 6.1 | C[C@]12CC[C@@H]3c4ccc(-c5ccncc5)cc4CC[C@H]3[C@@H]1CCC2=O | – |
| 19.6 | C[C@]12CC[C@@H]3c4ccc(-c5cccnc5)cc4CC[C@H]3[C@@H]1CC[C@@H]2O | – |
| 12.4 | C[C@]12CC[C@@H]3c4ccc(O)cc4CC[C@H]3[C@@H]1CC[C@@H]2O [ESTRADIOL] | – |
| 13.3 | C[C@]12CC[C@@H]3c4ccc(S)cc4CC[C@H]3[C@@H]1CCC2=O | – |
| 37.8 | C[C@]12CC[C@@H]3c4cc(-c5cccnc5)c(O)cc4CC[C@H]3[C@@H]1CCC2=O | IC50 (Cytochrome P450 1B1): 63 nM |
| 19.5 | C[C@]12CC[C@@H]3c4ccc(-c5ccncc5)cc4CC[C@H]3[C@@H]1CC[C@@H]2O | – |

| Compound | inhibition at 0.75 h, 0.3 µM (CYP1B1 [1]) [%] | also measured |
| --- | --- | --- |
| C[C@]12CC[C@@H]3c4cc(-c5ccncc5)c(O)cc4CC[C@H]3[C@@H]1CC[C@@H]2O | 87.4 | IC50 (Cytochrome P450 1B1): 32 nM; selectivity ratio (CYP1B1 [2]): 2.5 |
